Measured values taken from paper PMC10613910 (Heliyon, 2023).

Key:
[1] = Pharmacokinetics of oral talazoparib in wild-type and ABCB1/ABCG2; assay type: in vivo, mouse; conditions: talazoparib 0.5 mg/kg p.o.; for Cmax: female, FVB, mouse, plasma, po, 0.5 mg/kg, mean (±SEM)
Method in brief: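 Adult female FVB wild-type or Abcb1a/Abcb1b/Abcg2-deficient mice (12–20 weeks, 4–5 per group) given test compound 0.5 mg/kg by oral gavage; dosing solution 0.1 mg/mL in 10% dimethylacetamide/5% Solutol HS/85% PBS. Blood at 5, 15, 30 min and 1, 2, 4 h, submandibular then retro-orbital (isoflurane), terminal cardiac. Plasma methanol-precipitated, UHPLC-MS/MS with isotope-labelled IS; Cmax visual, AUC(0–4 h) log-linear trapezoidal.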

[2] = Influence of novobiocin pretreatment on talazoparib pharmacokinetics in mice; assay type: in vivo; conditions: female, FVB, mouse, plasma, po, 0.5 mg/kg, mean (±SEM), N=5; for AUC: 0-4 h
Method in brief: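 Female mice aged 12–20 weeks (wild-type FVB or ABCB1A/ABCB1B/ABCG2-null), fasted 2 h. Pretreatment (50 mg/kg in 5% dextrose) or vehicle given by oral gavage 30 min before test compound (0.1 mg/mL in 10% dimethylacetamide/5% Solutol HS/85% PBS). Blood sampled 5 min–4 h. Plasma assayed by UHPLC-MS/MS with isotope-labelled internal standard. Cmax read from the curve; AUC0–4h by log-linear trapezoidal rule.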

[3] = Stability of talazoparib in mouse plasma QC samples; assay type: physicochemical; conditions: for Bench-top stability, mean deviation: ambient temperature (25 °C) for 6 h; for Bench-top stability, mean deviation / Auto-sampler stability, mean deviation / Re-injection stability, mean deviation: N=3; for Auto-sampler stability, mean deviation: auto-sampler at 4 °C for 24 h; for Re-injection stability, mean deviation: reanalyzed after 24 h in auto-sampler at 4 °C
Method in brief: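 Spiked mouse plasma QC at low (1.5 ng/mL) and high (80 ng/mL) levels. Conditions: bench-top at ambient temperature 6 h; extracts held in autosampler at 4 °C 24 h; processed samples re-injected after 24 h at 4 °C; three cycles of −80 °C storage for 12 h with room-temperature thaw. Quantified by UHPLC-MS/MS with isotope-labelled IS; acceptable within 85–115% of nominal.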

[4] = clinical studies, oral; cited from earlier work
ABCG2 = conditions: mice with a deficiency of only ABCG2; cited from earlier work
[5] = test system: MDCKII cells overexpressing ABCG2; conditions: cited from earlier work
[6] = ABCB1/ABCG2(−/−) mice, novobiocin 50 mg/kg p.o. 30 min before talazoparib 0.5 mg/kg p.o.
[7] = wild-type mice, novobiocin 50 mg/kg p.o. 30 min before talazoparib 0.5 mg/kg p.o.

SMILES: Cn1ncnc1[C@H]1c2n[nH]c(=O)c3cc(F)cc(c23)N[C@@H]1c1ccc(F)cc1 [Talazoparib]
- increase in AUC with deficiency of ABCB1 and ABCG2 ([1]; ABCB1/ABCG2(−/−) vs wild-type mice): ~1.3 fold
- Cmax ([1]; ABCB1/ABCG2(−/−) mice, N=4): 350 ng/mL
- Cmax ([1]; wild-type FVB mice, N=5): 360 ng/mL
- AUC [2, 6]: 890 ng·h/mL
- AUC [2, 7]: 615 ng·h/mL
- Cmax ([2]; ABCB1/ABCG2(−/−) mice, co-treatment none (vehicle), talazoparib 0.5 mg/kg p.o.): 352 ng/mL
- Cmax [2, 6]: 449 ng/mL
- Cmax ([2]; wild-type mice, co-treatment none (vehicle), talazoparib 0.5 mg/kg p.o.): 472 ng/mL
- Cmax [2, 7]: 414 ng/mL
- time stable in mouse plasma samples at room temperature ([3]; bench-top, room temperature, mouse plasma): at least 6 h
- auto-sampler and reinjection stability time ([3]; extracted samples at 4 °C in auto-sampler): at least 24 h
- stability after repeated freeze and thaw cycles ([3]; mouse plasma samples, three freeze-thaw cycles): remained stable
- Bench-top stability, mean deviation ([3]; nominal 1.5 ng/mL, mouse plasma): 2.15%
- Auto-sampler stability, mean deviation ([3]; nominal 1.5 ng/mL): −4.34%
- Re-injection stability, mean deviation ([3]; nominal 1.5 ng/mL): 0.64%
- Bench-top stability, mean deviation ([3]; nominal 80 ng/mL, mouse plasma): −8.09%
- Auto-sampler stability, mean deviation ([3]; nominal 80 ng/mL): −5.14%
- Re-injection stability, mean deviation ([3]; nominal 80 ng/mL): 0.62%
- terminal half-life [4]: ~50 h
- levels of talazoparib in plasma (ABCG2): unaltered
- levels of talazoparib in cells [5]: unaltered
